Assay results taken from PMC9321963 (Birth Defects Research, 2022).
Where “and” joins values, the source holds several entries; their conditions need not be identical. Equal entries are not always repeated.

How the values were obtained:
[1] = Toxicokinetics, rat DRF EFD study; format: in vivo; details: for AUC(0-t) / Cmax / Tmax: female, Sprague-Dawley (Crl:CD SD), rat, plasma, po, 60 mg/kg/day, rat DRF EFD, 60 mg/kg/day oral; for Cmax: C max; for Tmax: T max
[2] = Toxicokinetics, rat main EFD study; format: in vivo; details: for Tmax / AUC(0-t) / Cmax: female, Sprague-Dawley (Crl:CD SD), rat, plasma, po; for AUC(0-t) / Cmax: rat main EFD; for Cmax: C max
PI4Kα [3] = target: T1, PI4Kα (Homo sapiens, UniProt P42356); experiment: ADP-Glo Kinase Assay, PI4Kα; format: biochemical
PI4Kα [4] = target: T1, PI4Kα; details: chemoproteomic profiling, ref Paquet et al., [2017]; cited from earlier work
pregnant rats [5] = experiment: Rat main embryofetal developmental toxicity study; format: in vivo; details: for food consumption, % of control / maternal weight gain, % of control: GD6 to GD9
In short: (§1)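 GLP main study following ICH S5(R2): 24 time-mated naïve Crl:CD SD females per group (plug day = GD0) given 2, 6 or 20 mg/kg/day orally once daily GD6–GD17. Vehicle was 20% w/w Kolliphor HS 15 / 50% w/w PEG 400 in water, with the compound suspended in it. Necropsy followed CO2 euthanasia on GD21. Maternal body weight, weight gain, food intake, pregnancy status, corpora lutea, postimplantation loss and live fetuses were recorded. Fetal weight, external, visceral and skeletal examinations were done.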

[6] = Rat main embryofetal developmental toxicity study; format: in vivo; details: female, Sprague-Dawley, rat, in vivo, oral, maternal NOAEL, rat main EFD
In short: as §1

[7] = target: All other off‐targets including kinases tested; experiment: In vitro off-target and kinase panels, all other targets; format: biochemical; details: read-out: IC50s, all other off‐targets including kinases tested, human
pregnant rats [8] = experiment: Rat investigative embryofetal developmental toxicity study; format: in vivo; details: rat investigative EFD; for mean maternal body weight gain, % of controls: dosing and post dose periods
In short: (§2)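 Crl:OFA SD naïve time-mated females, 25 per group (plug day = GD0), under GLP and ICH S5(R2). Oral daily doses of 20, 40 or 60 mg/kg/day were given GD6–GD17; an extra 60 mg/kg/day group was dosed only GD8–GD11 (diaphragm formation). Suspension vehicle: 20% w/w Kolliphor HS 15 / 50% w/w PEG 400 in water. CO2 euthanasia and necropsy on GD21. Maternal endpoints were recorded, plus fetal weight, external and visceral exams.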

[9] = as above; format: in vivo; details: female, Sprague-Dawley, rat, in vivo, oral
In short: as §2

PI3Kγ = PI3Kγ (Homo sapiens, UniProt P48736); experiment: ADP-Glo Kinase Assay, PI3Kγ; format: biochemical
PI4Kβ = PI4Kβ (Homo sapiens, UniProt Q9UBF8); details: chemoproteomic profiling, ref Paquet et al., [2017]; cited from earlier work
[10] = 2 mg/kg/day, 2 mg/kg/day oral, GD6
[11] = 2 mg/kg/day, 2 mg/kg/day oral, GD17
[12] = 6 mg/kg/day, 6 mg/kg/day oral, GD6
[13] = 6 mg/kg/day, 6 mg/kg/day oral, GD17
[14] = 20 mg/kg/day, 20 mg/kg/day oral, GD6
[15] = 20 mg/kg/day, 20 mg/kg/day oral, GD17
[16] = rat main EFD, 2 mg/kg/day GD6-GD17
[17] = rat main EFD, 6 mg/kg/day GD6-GD17
[18] = rat main EFD, 20 mg/kg/day GD6-GD17
[19] = 60 mg/kg/day, only dosed GD8 to GD11

T1 sequence (P42356 whole entry): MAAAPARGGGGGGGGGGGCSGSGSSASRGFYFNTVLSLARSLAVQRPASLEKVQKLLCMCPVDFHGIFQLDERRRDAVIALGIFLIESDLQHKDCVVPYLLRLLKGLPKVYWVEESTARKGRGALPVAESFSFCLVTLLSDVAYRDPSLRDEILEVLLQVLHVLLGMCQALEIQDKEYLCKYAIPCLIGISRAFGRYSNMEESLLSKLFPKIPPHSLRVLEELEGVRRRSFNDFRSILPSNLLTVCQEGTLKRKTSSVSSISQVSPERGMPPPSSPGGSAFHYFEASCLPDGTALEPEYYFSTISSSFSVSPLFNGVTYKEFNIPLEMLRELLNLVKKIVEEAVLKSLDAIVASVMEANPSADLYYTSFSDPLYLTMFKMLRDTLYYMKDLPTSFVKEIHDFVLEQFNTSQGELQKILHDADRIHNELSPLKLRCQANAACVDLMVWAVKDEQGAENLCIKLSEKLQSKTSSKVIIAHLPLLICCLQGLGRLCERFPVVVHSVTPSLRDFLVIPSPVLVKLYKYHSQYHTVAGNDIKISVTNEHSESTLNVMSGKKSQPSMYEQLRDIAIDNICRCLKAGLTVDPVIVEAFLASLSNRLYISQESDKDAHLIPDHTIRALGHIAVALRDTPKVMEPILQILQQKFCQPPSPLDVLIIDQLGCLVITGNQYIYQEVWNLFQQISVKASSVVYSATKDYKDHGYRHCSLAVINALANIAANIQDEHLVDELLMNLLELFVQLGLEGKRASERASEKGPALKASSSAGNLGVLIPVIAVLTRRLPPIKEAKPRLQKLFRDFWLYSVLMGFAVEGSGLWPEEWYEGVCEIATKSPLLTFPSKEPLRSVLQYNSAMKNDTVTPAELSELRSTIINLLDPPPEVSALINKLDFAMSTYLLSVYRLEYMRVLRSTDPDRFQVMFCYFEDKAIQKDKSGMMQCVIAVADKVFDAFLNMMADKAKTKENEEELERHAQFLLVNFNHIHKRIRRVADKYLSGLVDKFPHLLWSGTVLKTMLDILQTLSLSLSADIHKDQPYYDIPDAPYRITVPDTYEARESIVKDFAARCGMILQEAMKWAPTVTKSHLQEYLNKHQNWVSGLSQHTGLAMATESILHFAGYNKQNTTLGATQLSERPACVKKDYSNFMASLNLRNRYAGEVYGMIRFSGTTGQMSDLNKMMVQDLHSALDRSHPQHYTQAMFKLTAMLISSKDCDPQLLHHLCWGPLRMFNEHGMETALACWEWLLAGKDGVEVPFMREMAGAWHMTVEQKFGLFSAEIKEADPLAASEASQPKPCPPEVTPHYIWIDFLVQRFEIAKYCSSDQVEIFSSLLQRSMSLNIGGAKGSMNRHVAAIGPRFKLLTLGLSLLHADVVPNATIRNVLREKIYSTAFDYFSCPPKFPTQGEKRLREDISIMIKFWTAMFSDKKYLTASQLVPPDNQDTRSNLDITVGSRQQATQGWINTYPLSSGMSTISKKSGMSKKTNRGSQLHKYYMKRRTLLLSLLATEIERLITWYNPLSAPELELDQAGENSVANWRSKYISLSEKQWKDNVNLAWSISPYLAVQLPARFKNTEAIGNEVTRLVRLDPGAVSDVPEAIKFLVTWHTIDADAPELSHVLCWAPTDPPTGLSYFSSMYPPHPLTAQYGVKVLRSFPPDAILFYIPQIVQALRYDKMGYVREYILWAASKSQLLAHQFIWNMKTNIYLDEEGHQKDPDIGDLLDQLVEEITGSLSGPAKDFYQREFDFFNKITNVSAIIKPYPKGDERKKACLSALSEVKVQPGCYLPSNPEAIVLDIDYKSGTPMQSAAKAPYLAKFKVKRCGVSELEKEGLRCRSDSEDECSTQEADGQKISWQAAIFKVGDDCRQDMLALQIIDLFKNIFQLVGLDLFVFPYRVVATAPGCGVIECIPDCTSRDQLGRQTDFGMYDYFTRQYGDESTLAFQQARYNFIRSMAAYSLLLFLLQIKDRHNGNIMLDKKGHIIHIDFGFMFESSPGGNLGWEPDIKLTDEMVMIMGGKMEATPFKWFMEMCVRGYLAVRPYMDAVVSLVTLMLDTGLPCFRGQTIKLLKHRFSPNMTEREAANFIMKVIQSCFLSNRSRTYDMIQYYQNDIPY
PI3Kγ, sequence (P48736 whole entry): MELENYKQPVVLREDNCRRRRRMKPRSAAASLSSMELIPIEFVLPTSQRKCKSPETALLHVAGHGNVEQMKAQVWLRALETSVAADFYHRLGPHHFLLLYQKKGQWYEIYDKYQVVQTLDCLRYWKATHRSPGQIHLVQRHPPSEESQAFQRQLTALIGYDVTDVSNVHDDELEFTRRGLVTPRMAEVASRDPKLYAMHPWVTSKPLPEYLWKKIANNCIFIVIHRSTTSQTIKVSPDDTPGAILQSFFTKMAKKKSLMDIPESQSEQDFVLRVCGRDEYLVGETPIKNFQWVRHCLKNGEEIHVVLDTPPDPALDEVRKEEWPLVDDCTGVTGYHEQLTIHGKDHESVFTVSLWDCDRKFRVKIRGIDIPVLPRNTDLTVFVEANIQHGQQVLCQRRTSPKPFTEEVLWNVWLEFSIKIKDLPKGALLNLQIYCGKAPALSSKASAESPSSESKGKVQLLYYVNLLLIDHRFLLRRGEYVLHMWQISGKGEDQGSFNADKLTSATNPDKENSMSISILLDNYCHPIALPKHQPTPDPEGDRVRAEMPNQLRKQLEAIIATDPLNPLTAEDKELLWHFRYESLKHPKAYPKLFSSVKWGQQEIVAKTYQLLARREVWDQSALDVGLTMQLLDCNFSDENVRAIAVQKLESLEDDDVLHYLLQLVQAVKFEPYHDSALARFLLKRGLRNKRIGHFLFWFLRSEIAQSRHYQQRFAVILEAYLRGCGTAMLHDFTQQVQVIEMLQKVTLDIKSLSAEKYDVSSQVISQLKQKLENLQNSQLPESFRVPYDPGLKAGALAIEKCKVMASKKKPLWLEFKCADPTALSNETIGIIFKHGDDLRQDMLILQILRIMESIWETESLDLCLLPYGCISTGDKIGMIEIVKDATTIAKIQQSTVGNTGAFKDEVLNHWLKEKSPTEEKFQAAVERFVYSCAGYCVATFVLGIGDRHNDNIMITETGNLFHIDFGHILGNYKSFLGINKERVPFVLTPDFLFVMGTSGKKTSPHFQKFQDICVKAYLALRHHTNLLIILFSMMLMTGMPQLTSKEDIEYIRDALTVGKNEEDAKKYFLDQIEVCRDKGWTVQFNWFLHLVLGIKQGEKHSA
PI4Kβ, sequence (Q9UBF8 whole entry): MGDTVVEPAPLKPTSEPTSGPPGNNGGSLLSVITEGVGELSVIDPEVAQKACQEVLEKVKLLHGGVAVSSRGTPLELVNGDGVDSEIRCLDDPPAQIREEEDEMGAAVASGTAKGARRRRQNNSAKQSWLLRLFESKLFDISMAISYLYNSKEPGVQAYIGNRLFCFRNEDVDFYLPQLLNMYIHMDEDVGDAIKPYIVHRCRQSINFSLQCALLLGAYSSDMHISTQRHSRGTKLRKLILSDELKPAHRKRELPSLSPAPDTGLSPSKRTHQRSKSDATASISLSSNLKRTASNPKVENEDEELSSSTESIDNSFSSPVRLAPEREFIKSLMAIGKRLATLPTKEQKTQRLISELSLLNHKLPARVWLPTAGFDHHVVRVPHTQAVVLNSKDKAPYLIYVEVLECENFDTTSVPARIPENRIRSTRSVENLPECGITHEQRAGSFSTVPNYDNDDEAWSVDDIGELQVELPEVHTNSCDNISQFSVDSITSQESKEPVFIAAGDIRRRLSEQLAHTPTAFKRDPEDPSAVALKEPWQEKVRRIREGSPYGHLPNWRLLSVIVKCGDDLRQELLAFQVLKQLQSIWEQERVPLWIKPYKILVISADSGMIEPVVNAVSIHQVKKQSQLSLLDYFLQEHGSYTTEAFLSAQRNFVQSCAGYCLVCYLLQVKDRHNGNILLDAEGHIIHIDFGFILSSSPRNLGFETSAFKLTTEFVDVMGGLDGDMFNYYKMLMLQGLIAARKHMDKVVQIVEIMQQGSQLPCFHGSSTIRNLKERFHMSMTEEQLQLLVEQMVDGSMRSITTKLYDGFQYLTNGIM

CS(=O)(=O)c1ccc(-c2cnc(N)c(-c3ccc(C(F)(F)F)nc3)c2)cc1 [MMV390048]
maximum concentrations achieved in vivo, free ([1]; across rat EFD in vivo studies): 8 µM
AUC(0-t) ([1]; GD6): 229000 ng·h/mL
AUC(0-t) ([1]; GD17): 361000 ng·h/mL
Cmax ([1]; GD6): 15600 ng/mL
Cmax ([1]; GD17): 21300 ng/mL
Tmax ([1]; GD6): 8 h
Tmax ([1]; GD17): 4 h
Maximum exposure (free) ([1]; rat DRF EFD KIT, GD17, 60 mg/kg, 4 hr post dose): 8 μM/L
Tmax ([2]; 2 mg/kg/day): 2 h
AUC(0-t) [2, 10]: 3750 ng·h/mL
AUC(0-t) [2, 11]: 3770 ng·h/mL
Cmax [2, 10]: 680 ng/mL
Cmax [2, 11]: 681 ng/mL
Tmax ([2]; 6 mg/kg/day): 2 h
AUC(0-t) [2, 12]: 19600 ng·h/mL
AUC(0-t) [2, 13]: 21400 ng·h/mL
Cmax [2, 12]: 1380 ng/mL
Cmax [2, 13]: 1600 ng/mL
Tmax ([2]; 20 mg/kg/day): 4 h
AUC(0-t) [2, 14]: 70000 ng·h/mL
AUC(0-t) [2, 15]: 74400 ng·h/mL
Cmax [2, 14]: 4950 ng/mL
Cmax [2, 15]: 5190 ng/mL
Maximum exposure (free) ([2]; rat EFD main KIT, GD17, 20 mg/kg, 4 hr post dose): 2 μM/L
IC50 (PI4Kα [3]): 18.7 µM
binding to human PI4Kα (PI4Kα [4]): no binding
Developmental safety margins (pregnant rats [5]; rat NOAEL of 6 mg/kg/day vs observed clinical PK data, human volunteers and patients): < 1
Female with viable fetuses (pregnant rats [5]; [16]): 22/22
Postimplantation loss (%) (pregnant rats [5]; [16]): 6.9%
Edema, fetuses with malformation/total fetuses examined (pregnant rats [5]; [17]): 1/336
Edema, litters with malformation/total litters examined (pregnant rats [5]; [17]): 1/23
Female with viable fetuses (pregnant rats [5]; [17]): 23/23
Postimplantation loss (%) (pregnant rats [5]; [17]): 3.5%
food consumption, % of control (pregnant rats [5]; rat main EFD, 6 mg/kg/day): 8.9 % of control
maternal weight gain, % of control (pregnant rats [5]; rat main EFD, 6 mg/kg/day): 20.2 % of control
Female with viable fetuses (pregnant rats [5]; [18]): 22/22
Hernias, fetuses with malformation/total fetuses examined (pregnant rats [5]; [18]): 1/154
Hernias, litters with malformation/total litters examined (pregnant rats [5]; [18]): 1/22
Postimplantation loss (%) (pregnant rats [5]; [18]): 2.9%
food consumption, % of control (pregnant rats [5]; rat main EFD, 20 mg/kg/day): 11.5 % of control
maternal weight gain, % of control (pregnant rats [5]; rat main EFD, 20 mg/kg/day): 41.1 % of control
NOAEL [6]: 2 mg/kg/day
IC50 [7]: ≥ 20 µM
NOAEL for developmental toxicity (pregnant rats [8]): not established
Blood vessels AARS, fetuses with malformation/total fetuses examined (pregnant rats [8]; 20 mg/kg/day GD6-GD17): 2/280
Blood vessels AARS, litters with malformation/total litters examined (pregnant rats [8]; 20 mg/kg/day GD6-GD17): 2/24
Blood vessels ADA, fetuses with malformation/total fetuses examined (pregnant rats [8]; 20 mg/kg/day GD6-GD17): 4/280
Blood vessels ADA, litters with malformation/total litters examined (pregnant rats [8]; 20 mg/kg/day GD6-GD17): 3/24
Blood vessels IAA, fetuses with malformation/total fetuses examined (pregnant rats [8]; 20 mg/kg/day GD6-GD17): 2/280
Blood vessels IAA, litters with malformation/total litters examined (pregnant rats [8]; 20 mg/kg/day GD6-GD17): 2/24
Blood vessels NPT, fetuses with malformation/total fetuses examined (pregnant rats [8]; 20 mg/kg/day GD6-GD17): 1/280
Blood vessels NPT, litters with malformation/total litters examined (pregnant rats [8]; 20 mg/kg/day GD6-GD17): 1/24
Edema, fetuses with malformation/total fetuses examined (pregnant rats [8]; 20 mg/kg/day GD6-GD17): 1/280
Edema, litters with malformation/total litters examined (pregnant rats [8]; 20 mg/kg/day GD6-GD17): 1/24
Female with viable fetuses (pregnant rats [8]; 20 mg/kg/day GD6-GD17): 24/24
Fetal BW % from CTL (pregnant rats [8]; 20 mg/kg/day GD6-GD17): −10%
Heart VSD, fetuses with malformation/total fetuses examined (pregnant rats [8]; 20 mg/kg/day GD6-GD17): 1/280
Heart VSD, litters with malformation/total litters examined (pregnant rats [8]; 20 mg/kg/day GD6-GD17): 1/24
Hernias, fetuses with malformation/total fetuses examined (pregnant rats [8]; 20 mg/kg/day GD6-GD17): 35/280
Hernias, litters with malformation/total litters examined (pregnant rats [8]; 20 mg/kg/day GD6-GD17): 16/24
Postimplantation loss (%) (pregnant rats [8]; 20 mg/kg/day GD6-GD17): 9.6%
females with no viable fetuses, number (pregnant rats [8]; 40 mg/kg/day): 6 females
Blood vessels AARS, fetuses with malformation/total fetuses examined (pregnant rats [8]; 40 mg/kg/day GD6-GD17): 8/97
Blood vessels AARS, litters with malformation/total litters examined (pregnant rats [8]; 40 mg/kg/day GD6-GD17): 8/16
Blood vessels ADA, fetuses with malformation/total fetuses examined (pregnant rats [8]; 40 mg/kg/day GD6-GD17): 9/97
Blood vessels ADA, litters with malformation/total litters examined (pregnant rats [8]; 40 mg/kg/day GD6-GD17): 7/16
Blood vessels IAA, fetuses with malformation/total fetuses examined (pregnant rats [8]; 40 mg/kg/day GD6-GD17): 4/97
Blood vessels IAA, litters with malformation/total litters examined (pregnant rats [8]; 40 mg/kg/day GD6-GD17): 4/16
Blood vessels NPT, fetuses with malformation/total fetuses examined (pregnant rats [8]; 40 mg/kg/day GD6-GD17): 9/97
Blood vessels NPT, litters with malformation/total litters examined (pregnant rats [8]; 40 mg/kg/day GD6-GD17): 6/16
Edema, fetuses with malformation/total fetuses examined (pregnant rats [8]; 40 mg/kg/day GD6-GD17): 1/97
Edema, litters with malformation/total litters examined (pregnant rats [8]; 40 mg/kg/day GD6-GD17): 1/16
Female with viable fetuses (pregnant rats [8]; 40 mg/kg/day GD6-GD17): 16/22
Fetal BW % from CTL (pregnant rats [8]; 40 mg/kg/day GD6-GD17): −24%
Heart Thick VW, fetuses with malformation/total fetuses examined (pregnant rats [8]; 40 mg/kg/day GD6-GD17): 1/97
Heart Thick VW, litters with malformation/total litters examined (pregnant rats [8]; 40 mg/kg/day GD6-GD17): 1/16
Heart VSD, fetuses with malformation/total fetuses examined (pregnant rats [8]; 40 mg/kg/day GD6-GD17): 21/97
Heart VSD, litters with malformation/total litters examined (pregnant rats [8]; 40 mg/kg/day GD6-GD17): 8/16
Hernias, fetuses with malformation/total fetuses examined (pregnant rats [8]; 40 mg/kg/day GD6-GD17): 63/97
Hernias, litters with malformation/total litters examined (pregnant rats [8]; 40 mg/kg/day GD6-GD17): 15/16
Postimplantation loss (%) (pregnant rats [8]; 40 mg/kg/day GD6-GD17): 66.45%
mean maternal body weight gain, % of controls (pregnant rats [8]; 40 mg/kg/day): 41 % of controls
females with no viable fetuses, number (pregnant rats [8]; 60 mg/kg/day): 11 females
mean maternal body weight gain, % of controls (pregnant rats [8]; 60 mg/kg/day): 49 % of controls
Blood vessels AARS, fetuses with malformation/total fetuses examined (pregnant rats [8]; [19]): 12/65
Blood vessels AARS, litters with malformation/total litters examined (pregnant rats [8]; [19]): 12/14
Blood vessels ADA, fetuses with malformation/total fetuses examined (pregnant rats [8]; [19]): 10/65
Blood vessels ADA, litters with malformation/total litters examined (pregnant rats [8]; [19]): 6/14
Blood vessels IAA, fetuses with malformation/total fetuses examined (pregnant rats [8]; [19]): 1/65
Blood vessels IAA, litters with malformation/total litters examined (pregnant rats [8]; [19]): 1/14
Blood vessels NPT, fetuses with malformation/total fetuses examined (pregnant rats [8]; [19]): 10/65
Blood vessels NPT, litters with malformation/total litters examined (pregnant rats [8]; [19]): 6/14
Edema, fetuses with malformation/total fetuses examined (pregnant rats [8]; [19]): 2/65
Edema, litters with malformation/total litters examined (pregnant rats [8]; [19]): 1/14
Female with viable fetuses (pregnant rats [8]; [19]): 14/25
Fetal BW % from CTL (pregnant rats [8]; [19]): −26%
Heart Thick VW, fetuses with malformation/total fetuses examined (pregnant rats [8]; [19]): 3/65
Heart Thick VW, litters with malformation/total litters examined (pregnant rats [8]; [19]): 3/14
Hernias, fetuses with malformation/total fetuses examined (pregnant rats [8]; [19]): 31/65
Hernias, litters with malformation/total litters examined (pregnant rats [8]; [19]): 11/14
Postimplantation loss (%) (pregnant rats [8]; [19]): 79.22% and 79.2%
NOAEL [9]: 20 mg/kg/day
IC50 (PI3Kγ): 4.3 µM
binding to human PI4Kβ (PI4Kβ): no binding
